pKi: −log10 of the molar value. The source made the active and inactive calls. No cut-off for these calls is given here.
Biological target: T1, Adenosine receptor A1 (Rattus norvegicus) (UniProt P25099)
T1 sequence (whole entry): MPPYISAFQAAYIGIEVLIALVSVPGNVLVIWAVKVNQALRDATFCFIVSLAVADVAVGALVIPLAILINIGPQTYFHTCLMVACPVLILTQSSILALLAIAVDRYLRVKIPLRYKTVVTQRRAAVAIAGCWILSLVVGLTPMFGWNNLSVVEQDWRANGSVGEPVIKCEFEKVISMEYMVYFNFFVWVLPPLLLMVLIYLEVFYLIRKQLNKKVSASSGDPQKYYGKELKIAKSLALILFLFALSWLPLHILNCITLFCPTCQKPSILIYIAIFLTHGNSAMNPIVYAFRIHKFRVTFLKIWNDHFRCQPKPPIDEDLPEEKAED
Test: Percent displacement from adenosine A1 receptor at 10e-5 M in rat brain membrane in vitro.
Type: cell membranes
Settings: not given

Row | SMILES | Displacement [%]
1 | O=C(NC1CC1)[C@H]1O[C@@H](n2cnc3c(NCCc4cn(CCN5CCCC5)c5ccccc45)ncnc32)[C@H](O)[C@@H]1O | 100
2 | Cc1ccc(C)c(Cn2cc(CCNc3ncnc4c3ncn4[C@@H]3O[C@H](C(=O)NC4CC4)[C@@H](O)[C@H]3O)c3cc(Cl)ccc32)c1 | 99
3 | CN(C)c1ccccc1Cn1cc(CCNc2ncnc3c2ncn3C2O[C@H](C(=O)NC3CC3)[C@@H](O)[C@H]2O)c2ccccc21 (stereo partly specified) | 99
4 | Cc1c(CCNc2ncnc3c2ncn3[C@@H]2O[C@H](C(=O)NC3CC3)[C@@H](O)[C@H]2O)c2ccccc2n1C1CCCC1 | 77
5 | Cc1ccc(C)c(Cn2cc(CCNc3ncnc4c3ncn4C3O[C@H](C(=O)NCCN4CCOCC4)[C@@H](O)[C@H]3O)c3ccccc32)c1 (stereo partly specified) | 5
6 | OC[C@H]1OC(n2cnc3c(NCCc4cn(Cc5c(Cl)cccc5Cl)c5ccccc45)ncnc32)[C@H](O)[C@@H]1O (stereo partly specified) | 92
7 | CNC(=O)[C@H]1O[C@@H](n2cnc3c(NCCc4cn(Cc5cc(C)ccc5C)c5ccccc45)ncnc32)[C@H](O)[C@@H]1O | 80
8 | Cc1ccc(C)c(Cn2cc(CCNc3ncnc4c3ncn4[C@@H]3O[C@H](C(=O)NC4CC4)[C@@H](O)[C@H]3O)c3cc(C)ccc32)c1 | 100
9 | CC(C)n1cc(CCNc2ncnc3c2ncn3[C@@H]2O[C@H](C(=O)NC3CC3)[C@@H](O)[C@H]2O)c2ccccc21 | 87
10 | COc1ccccc1Cn1cc(CCNc2ncnc3c2ncn3C2O[C@H](C(=O)NC3CC3)[C@@H](O)[C@H]2O)c2ccccc21 (stereo partly specified) | 100

Biological target: T2, Adenosine receptor A1 (Rattus norvegicus, UniProt P25099)
T2 sequence (P25099 whole entry): T1 sequence (whole entry)
Test: Binding affinity for adenosine A1 receptor in vitro using rat brain membranes.
Type: cell membranes
Settings: not given
Method in brief: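 Whole rat brain membranes, homogenized in 50 mM Tris-HCl pH 7.4 and spun at 1090g then 48000g, pretreated with adenosine deaminase 1 U/mL for 30 min. Nonspecific binding defined with 10 μM PIA. Separated by GF/B filtration and scintillation counted, in triplicate. IC50 from log-logit regression, Ki via Cheng-Prusoff, one experiment.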

Row | SMILES | pKi
11 | O=C(NC1CC1)[C@H]1O[C@@H](n2cnc3c(NCCc4cn(CCN5CCCC5)c5ccccc45)ncnc32)[C@H](O)[C@@H]1O | 8.12
12 | Cc1ccc(C)c(Cn2cc(CCNc3ncnc4c3ncn4[C@@H]3O[C@H](C(=O)NC4CC4)[C@@H](O)[C@H]3O)c3cc(Cl)ccc32)c1 | 6.82
13 | CN(C)c1ccccc1Cn1cc(CCNc2ncnc3c2ncn3C2O[C@H](C(=O)NC3CC3)[C@@H](O)[C@H]2O)c2ccccc21 (stereo partly specified) | 6.77
14 | Cc1c(CCNc2ncnc3c2ncn3[C@@H]2O[C@H](C(=O)NC3CC3)[C@@H](O)[C@H]2O)c2ccccc2n1C1CCCC1 | 6.05
15 | CNC(=O)[C@H]1O[C@@H](n2cnc3c(NCCc4cn(Cc5cc(C)ccc5C)c5ccccc45)ncnc32)[C@H](O)[C@@H]1O | 5.85
16 | Cc1ccc(C)c(Cn2cc(CCNc3ncnc4c3ncn4[C@@H]3O[C@H](C(=O)NC4CC4)[C@@H](O)[C@H]3O)c3cc(C)ccc32)c1 | 7.21
17 | CC(C)n1cc(CCNc2ncnc3c2ncn3[C@@H]2O[C@H](C(=O)NC3CC3)[C@@H](O)[C@H]2O)c2ccccc21 | 6.92
18 | COc1ccccc1Cn1cc(CCNc2ncnc3c2ncn3C2O[C@H](C(=O)NC3CC3)[C@@H](O)[C@H]2O)c2ccccc21 (stereo partly specified) | 6.77

Tested on: Mus musculus
Test: Effective dose for phenylbenzoquinone-induced writhing in mice after peroral administration expressed as analgesic activity.
Type: functional
Settings: not given
Method in brief: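 Mice dosed orally (0.5 mL/20 g); 1 h later given 0.02% phenylbenzoquinone in hydroalcoholic solution ip (0.20-0.24 mL). Writhings and stretches counted from minute 5 to minute 10. Six animals per group. Inhibition taken against the control mean; ED50 (50% decrease) by linear regression.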

Row | SMILES | ED50
19 | OC[C@H]1OC(n2cnc3c(NCCc4cn(Cc5c(Cl)cccc5Cl)c5ccccc45)ncnc32)[C@H](O)[C@@H]1O (stereo partly specified) | inactive

Same assay, conditions: po

Row | SMILES | ED50 [mg/kg]
20 | O=C(NC1CC1)[C@H]1O[C@@H](n2cnc3c(NCCc4cn(CCN5CCCC5)c5ccccc45)ncnc32)[C@H](O)[C@@H]1O | 44.2
21 | Cc1ccc(C)c(Cn2cc(CCNc3ncnc4c3ncn4[C@@H]3O[C@H](C(=O)NC4CC4)[C@@H](O)[C@H]3O)c3cc(Cl)ccc32)c1 | 6.3
22 | CN(C)c1ccccc1Cn1cc(CCNc2ncnc3c2ncn3C2O[C@H](C(=O)NC3CC3)[C@@H](O)[C@H]2O)c2ccccc21 (stereo partly specified) | 1.9
23 | Cc1c(CCNc2ncnc3c2ncn3[C@@H]2O[C@H](C(=O)NC3CC3)[C@@H](O)[C@H]2O)c2ccccc2n1C1CCCC1 | 0.5
24 | Cc1ccc(C)c(Cn2cc(CCNc3ncnc4c3ncn4C3O[C@H](C(=O)NCCN4CCOCC4)[C@@H](O)[C@H]3O)c3ccccc32)c1 (stereo partly specified) | > 60
25 | CNC(=O)[C@H]1O[C@@H](n2cnc3c(NCCc4cn(Cc5cc(C)ccc5C)c5ccccc45)ncnc32)[C@H](O)[C@@H]1O | 10.2
26 | Cc1ccc(C)c(Cn2cc(CCNc3ncnc4c3ncn4[C@@H]3O[C@H](C(=O)NC4CC4)[C@@H](O)[C@H]3O)c3cc(C)ccc32)c1 | 0.9
27 | CC(C)n1cc(CCNc2ncnc3c2ncn3[C@@H]2O[C@H](C(=O)NC3CC3)[C@@H](O)[C@H]2O)c2ccccc21 | 1.6
28 | COc1ccccc1Cn1cc(CCNc2ncnc3c2ncn3C2O[C@H](C(=O)NC3CC3)[C@@H](O)[C@H]2O)c2ccccc21 (stereo partly specified) | 2.3

Biological target: Adenosine A2 receptor (Rattus norvegicus, UniProt P29276+P30543)
Test: Binding affinity for adenosine A2 receptor in vitro using rat striatal membrane.
Type: cell membranes
Settings: not given
Method in brief: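 Rat striatal membranes in 50 mM Tris-HCl, 10 mM MgCl2, pH 7.7, adenosine deaminase treated (1 U/mL, 30 min). Incubated with [3H]NECA (4 nM, 50 μL) plus 0.11 μM cyclopentyladenosine and competitor for 60 min at 25 °C. Nonspecific binding defined with 5 μM NECA. GF/B filtration, scintillation counting, triplicate. IC50 from log-logit regression, Ki via Cheng-Prusoff, one experiment.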

Row | SMILES | Ki [nM]
29 | O=C(NC1CC1)[C@H]1O[C@@H](n2cnc3c(NCCc4cn(CCN5CCCC5)c5ccccc45)ncnc32)[C@H](O)[C@@H]1O | 58
30 | Cc1ccc(C)c(Cn2cc(CCNc3ncnc4c3ncn4[C@@H]3O[C@H](C(=O)NC4CC4)[C@@H](O)[C@H]3O)c3cc(Cl)ccc32)c1 | 660
31 | CN(C)c1ccccc1Cn1cc(CCNc2ncnc3c2ncn3C2O[C@H](C(=O)NC3CC3)[C@@H](O)[C@H]2O)c2ccccc21 (stereo partly specified) | 760
32 | Cc1c(CCNc2ncnc3c2ncn3[C@@H]2O[C@H](C(=O)NC3CC3)[C@@H](O)[C@H]2O)c2ccccc2n1C1CCCC1 | 2180
33 | CNC(=O)[C@H]1O[C@@H](n2cnc3c(NCCc4cn(Cc5cc(C)ccc5C)c5ccccc45)ncnc32)[C@H](O)[C@@H]1O | 3000
34 | Cc1ccc(C)c(Cn2cc(CCNc3ncnc4c3ncn4[C@@H]3O[C@H](C(=O)NC4CC4)[C@@H](O)[C@H]3O)c3cc(C)ccc32)c1 | 890
35 | CC(C)n1cc(CCNc2ncnc3c2ncn3[C@@H]2O[C@H](C(=O)NC3CC3)[C@@H](O)[C@H]2O)c2ccccc21 | 390
36 | COc1ccccc1Cn1cc(CCNc2ncnc3c2ncn3C2O[C@H](C(=O)NC3CC3)[C@@H](O)[C@H]2O)c2ccccc21 (stereo partly specified) | 810

Biological target: T3, Adenosine A2 receptor (Rattus norvegicus) (UniProt P29276+P30543)
Test: Percent displacement from adenosine A2 receptor at 10e-5 M in rat striatal membrane in vitro.
Type: cell membranes
Settings: not given

Row | SMILES | Displacement [%]
37 | O=C(NC1CC1)[C@H]1O[C@@H](n2cnc3c(NCCc4cn(CCN5CCCC5)c5ccccc45)ncnc32)[C@H](O)[C@@H]1O | 95
38 | Cc1ccc(C)c(Cn2cc(CCNc3ncnc4c3ncn4[C@@H]3O[C@H](C(=O)NC4CC4)[C@@H](O)[C@H]3O)c3cc(Cl)ccc32)c1 | 77
39 | CN(C)c1ccccc1Cn1cc(CCNc2ncnc3c2ncn3C2O[C@H](C(=O)NC3CC3)[C@@H](O)[C@H]2O)c2ccccc21 (stereo partly specified) | 92
40 | Cc1c(CCNc2ncnc3c2ncn3[C@@H]2O[C@H](C(=O)NC3CC3)[C@@H](O)[C@H]2O)c2ccccc2n1C1CCCC1 | 92
41 | Cc1ccc(C)c(Cn2cc(CCNc3ncnc4c3ncn4C3O[C@H](C(=O)NCCN4CCOCC4)[C@@H](O)[C@H]3O)c3ccccc32)c1 (stereo partly specified) | 19
42 | OC[C@H]1OC(n2cnc3c(NCCc4cn(Cc5c(Cl)cccc5Cl)c5ccccc45)ncnc32)[C@H](O)[C@@H]1O (stereo partly specified) | 91
43 | CNC(=O)[C@H]1O[C@@H](n2cnc3c(NCCc4cn(Cc5cc(C)ccc5C)c5ccccc45)ncnc32)[C@H](O)[C@@H]1O | 68
44 | Cc1ccc(C)c(Cn2cc(CCNc3ncnc4c3ncn4[C@@H]3O[C@H](C(=O)NC4CC4)[C@@H](O)[C@H]3O)c3cc(C)ccc32)c1 | 70
45 | CC(C)n1cc(CCNc2ncnc3c2ncn3[C@@H]2O[C@H](C(=O)NC3CC3)[C@@H](O)[C@H]2O)c2ccccc21 | 91
46 | COc1ccccc1Cn1cc(CCNc2ncnc3c2ncn3C2O[C@H](C(=O)NC3CC3)[C@@H](O)[C@H]2O)c2ccccc21 (stereo partly specified) | 89

Biological target: T1, Adenosine receptor A1 (Rattus norvegicus)
Test: Percent displacement from adenosine A1 receptor at 10e-7 M in rat brain membrane in vitro.
Type: cell membranes
Settings: not given

Row | SMILES | Displacement [%]
47 | O=C(NC1CC1)[C@H]1O[C@@H](n2cnc3c(NCCc4cn(CCN5CCCC5)c5ccccc45)ncnc32)[C@H](O)[C@@H]1O | 96
48 | Cc1ccc(C)c(Cn2cc(CCNc3ncnc4c3ncn4[C@@H]3O[C@H](C(=O)NC4CC4)[C@@H](O)[C@H]3O)c3cc(Cl)ccc32)c1 | 47
49 | CN(C)c1ccccc1Cn1cc(CCNc2ncnc3c2ncn3C2O[C@H](C(=O)NC3CC3)[C@@H](O)[C@H]2O)c2ccccc21 (stereo partly specified) | 33
50 | Cc1c(CCNc2ncnc3c2ncn3[C@@H]2O[C@H](C(=O)NC3CC3)[C@@H](O)[C@H]2O)c2ccccc2n1C1CCCC1 | 15
51 | Cc1ccc(C)c(Cn2cc(CCNc3ncnc4c3ncn4C3O[C@H](C(=O)NCCN4CCOCC4)[C@@H](O)[C@H]3O)c3ccccc32)c1 (stereo partly specified) | 5
52 | OC[C@H]1OC(n2cnc3c(NCCc4cn(Cc5c(Cl)cccc5Cl)c5ccccc45)ncnc32)[C@H](O)[C@@H]1O (stereo partly specified) | 15
53 | CNC(=O)[C@H]1O[C@@H](n2cnc3c(NCCc4cn(Cc5cc(C)ccc5C)c5ccccc45)ncnc32)[C@H](O)[C@@H]1O | 12
54 | Cc1ccc(C)c(Cn2cc(CCNc3ncnc4c3ncn4[C@@H]3O[C@H](C(=O)NC4CC4)[C@@H](O)[C@H]3O)c3cc(C)ccc32)c1 | 50
55 | CC(C)n1cc(CCNc2ncnc3c2ncn3[C@@H]2O[C@H](C(=O)NC3CC3)[C@@H](O)[C@H]2O)c2ccccc21 | 4
56 | COc1ccccc1Cn1cc(CCNc2ncnc3c2ncn3C2O[C@H](C(=O)NC3CC3)[C@@H](O)[C@H]2O)c2ccccc21 (stereo partly specified) | 42

Biological target: T3, Adenosine A2 receptor (Rattus norvegicus)
Test: Percent displacement from adenosine A2 receptor at 10e-7 M in rat striatal membrane in vitro.
Type: cell membranes
Settings: Striatum

Row | SMILES | Displacement [%]
57 | O=C(NC1CC1)[C@H]1O[C@@H](n2cnc3c(NCCc4cn(CCN5CCCC5)c5ccccc45)ncnc32)[C@H](O)[C@@H]1O | 53
58 | Cc1ccc(C)c(Cn2cc(CCNc3ncnc4c3ncn4[C@@H]3O[C@H](C(=O)NC4CC4)[C@@H](O)[C@H]3O)c3cc(Cl)ccc32)c1 | 10
59 | CN(C)c1ccccc1Cn1cc(CCNc2ncnc3c2ncn3C2O[C@H](C(=O)NC3CC3)[C@@H](O)[C@H]2O)c2ccccc21 (stereo partly specified) | 5
60 | Cc1c(CCNc2ncnc3c2ncn3[C@@H]2O[C@H](C(=O)NC3CC3)[C@@H](O)[C@H]2O)c2ccccc2n1C1CCCC1 | 6
61 | Cc1ccc(C)c(Cn2cc(CCNc3ncnc4c3ncn4C3O[C@H](C(=O)NCCN4CCOCC4)[C@@H](O)[C@H]3O)c3ccccc32)c1 (stereo partly specified) | 0
62 | OC[C@H]1OC(n2cnc3c(NCCc4cn(Cc5c(Cl)cccc5Cl)c5ccccc45)ncnc32)[C@H](O)[C@@H]1O (stereo partly specified) | 35
63 | CNC(=O)[C@H]1O[C@@H](n2cnc3c(NCCc4cn(Cc5cc(C)ccc5C)c5ccccc45)ncnc32)[C@H](O)[C@@H]1O | 0
64 | Cc1ccc(C)c(Cn2cc(CCNc3ncnc4c3ncn4[C@@H]3O[C@H](C(=O)NC4CC4)[C@@H](O)[C@H]3O)c3cc(C)ccc32)c1 | 3
65 | CC(C)n1cc(CCNc2ncnc3c2ncn3[C@@H]2O[C@H](C(=O)NC3CC3)[C@@H](O)[C@H]2O)c2ccccc21 | 14
66 | COc1ccccc1Cn1cc(CCNc2ncnc3c2ncn3C2O[C@H](C(=O)NC3CC3)[C@@H](O)[C@H]2O)c2ccccc21 (stereo partly specified) | 23
